According to ChEMBL document CHEMBL4673191, “A scaffold hopping strategy to generate new aryl-2-amino pyrimidine MRSA biofilm inhibitors” (RSC Med Chem, 2021):
Activity calls are given as the source filed them. The rule behind the calls is not given here.

Experiments:
Acinetobacter baumannii [1] = experiment: Potentiation of colistin-induced antibacterial activty against Acinetobacter baumannii ATCC 4106 assessed as colistin MIC at 60 uM incubated for 16 hrs by broth microdilution assay (reference value: 1024 microg/ml); format: functional
Procedure, shortened: (§1)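 Cultures grown 4–6 h in CAMHB, diluted to 5 x 10⁵ CFU/mL. Compound added to aliquots from 100 mM DMSO stock; one aliquot left undosed for colistin MIC alone. Colistin serially diluted 2-fold in the compound-dosed suspension; compound-alone wells kept. Stationary, 37 °C, 16 h, then OD₆₀₀. Colistin MIC = lowest concentration giving 90% growth inhibition vs untreated. Duplicate, at least twice.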

Klebsiella pneumoniae [2] = experiment: Antibacterial activity against Klebsiella pneumoniae B9 assessed as reduction in bacterial growth incubated for 16 hrs by broth microdilution assay; format: functional
Procedure, shortened: (§2)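 Bacteria grown 4–6 h in CAMHB, subcultured to 5 x 10⁵ CFU/mL in fresh CAMHB. Compound added from 100 mM DMSO stock, then 2-fold serial dilution in microtiter plate; untreated and media-only wells as controls. Stationary incubation at 37 °C for 16 h, then OD₆₀₀ read. MIC taken as lowest concentration giving 90% growth inhibition vs untreated. Duplicate, repeated at least twice.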

Acinetobacter baumannii [3] = experiment: Antibacterial activity against Acinetobacter baumannii ATCC 4106 assessed as reduction in bacterial growth incubated for 16 hrs by broth microdilution assay; format: functional; procedure, shortened: as §2
Staphylococcus aureus [4] = experiment: Inhibition of biofilm formation in methicillin-resistant Staphylococcus aureus ATCC 43300 incubated for 24 hrs by crystal violet staining based assay; format: functional, organism-based; conditions: ATCC 43300, 24 h
Procedure, shortened: (§3)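 Overnight culture subcultured to OD600 0.01 in TSB with 2.0% (w/v) glucose; compound diluted in this medium, 100 µL per well of PVC plates, static incubation 24 h at 37 °C. Wells washed with water, stained with 0.1% crystal violet 30 min at ambient temperature, stain solubilized in ethanol, OD540 read minus no-biofilm background. Duplicates, at least two separate repeats.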

Staphylococcus aureus [5] = experiment: Inhibition of biofilm formation in methicillin-resistant Staphylococcus aureus ATCC 43300 at 200 uM incubated for 24 hrs by crystal violet staining based assay relative to control; format: functional; procedure, shortened: as §3
Staphylococcus aureus [6] = experiment: Antibiofilm activity against preformed methicillin-resistant Staphylococcus aureus ATCC 43300 assessed as dispersion of biofilm at 100 uM incubated for 24 hrs by crystal violet staining based assay; format: functional, organism-based
Procedure, shortened: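 Overnight culture in TSB + 2.0% glucose subcultured to OD600 0.01 in TSBG; 100 µL per well of PVC plates, static 37 °C for 24 h to form biofilm. After washing, compound in medium added for a further 24 h at 37 °C; medium-only control. Washed, 0.1% crystal violet 30 min, ethanol-solubilized, OD540 with no-biofilm background subtracted. Duplicates, ≥2 repeats.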

Klebsiella pneumoniae [7] = experiment: Effect on lipid A substitution pattern of lipopolysaccharide in Klebsiella pneumoniae B9 by mass spectrometry; format: functional
Klebsiella pneumoniae [8] = experiment: Potentiation of colistin-induced antibacterial activity against Klebsiella pneumoniae B9 assessed as colistin MIC at 60 uM incubated for 16 hrs by broth microdilution assay (reference value: 512 ug/ml); format: functional; procedure, shortened: as §1
Staphylococcus aureus [9] = experiment: Antibacterial activity against methicillin-resistant Staphylococcus aureus ATCC 43300 assessed as inhibition of planktonic bacterial growth at IC50 incubated for 24 hrs by colony counter analysis; format: functional
Procedure, shortened: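 MRSA 43300 grown overnight in TSB with 2.0% glucose (TSBG), inoculated into fresh TSBG at OD600 0.01, compound added to 3 mL tube cultures; untreated control. Shaken at 37 °C; samples at 2, 4, 6, 8, 24 h serially diluted in TSBG, plated on nutrient agar, incubated overnight at 37 °C, colonies counted. Duplicates, at least two separate repeats.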

[10] = Hemolytic activity against sheep blood assessed as blood cell lysis at 200 uM incubated for 1 hr by UV-visible spectrophotometry; format: ADME, tissue-based, Ovis aries; conditions: sheep blood cells, read-out: Activity
Procedure, shortened: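 Defibrinated sheep blood centrifuged, washed and resuspended in PBS three times, then diluted 10-fold. Compound added from DMSO stock; 1% Triton X as 100% lysis and PBS as zero lysis. Shaken at 200 rpm, 37 °C, 1 h, then centrifuged. Supernatant diluted 40-fold in water and absorbance read at 540 nm.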

Klebsiella pneumoniae [11] = experiment: Potentiation of colistin-induced antibacterial activty against Klebsiella pneumoniae F2210219mcr-1 assessed as fractional inhibitory concentration index incubated for 16 hrs in presence of colistin by checkerboard assay; format: functional
Procedure, shortened: (§4)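 Checkerboard in CAMHB inoculated with K. pneumoniae at 5 x 10⁵ CFU/mL. Compound serially diluted 2-fold down rows and colistin across columns, starting each at 2x top concentration; one row and one column give single-agent MICs.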

Klebsiella pneumoniae [12] = experiment: Potentiation of colistin-induced antibacterial activty against Klebsiella pneumoniae A5 assessed as fractional inhibitory concentration index incubated for 16 hrs in presence of colistin by checkerboard assay; format: functional; procedure, shortened: as §4
Klebsiella pneumoniae [13] = experiment: Potentiation of colistin-induced antibacterial activty against Klebsiella pneumoniae B9 assessed as fractional inhibitory concentration index incubated for 16 hrs in presence of colistin by checkerboard assay; format: functional; procedure, shortened: as §4
Klebsiella pneumoniae [14] = experiment: Potentiation of colistin-induced antibacterial activty against Klebsiella pneumoniae B9 assessed as fold reduction in colistin MIC at 60 uM incubated for 16 hrs by broth microdilution assay; format: functional; procedure, shortened: as §1
Staphylococcus aureus [15] = experiment: Inhibition of biofilm formation in methicillin-resistant Staphylococcus aureus ATCC 6538 incubated for 24 hrs by crystal violet staining based assay; format: functional, organism-based; conditions: ATCC 6538, 24 h; procedure, shortened: as §3
Staphylococcus aureus [16] = experiment: Inhibition of biofilm formation in methicillin-resistant Staphylococcus aureus ATCC 33591 incubated for 24 hrs by crystal violet staining based assay; format: functional, organism-based; conditions: ATCC 33591, 24 h; procedure, shortened: as §3
Staphylococcus aureus [17] = experiment: Inhibition of biofilm formation in methicillin-resistant Staphylococcus aureus BAA-44 incubated for 24 hrs by crystal violet staining based assay; format: functional, organism-based; conditions: BAA-44, 24 h; procedure, shortened: as §3

Row | Structure (SMILES) | MIC (Acinetobacter baumannii [1]) | MIC (Klebsiella pneumoniae [2]) | MIC (Acinetobacter baumannii [3]) | IC50 (Staphylococcus aureus [4]) | inhibition at 200 µM (Staphylococcus aureus [5]) | Activity (Staphylococcus aureus [6]) | Activity (Klebsiella pneumoniae [7]) | MIC (Klebsiella pneumoniae [8]) | Activity (Staphylococcus aureus [9]) | hemolysis at 1 h, 200 µM [10] | fractional inhibitory concentration index (FICI) (Klebsiella pneumoniae [11]) | fractional inhibitory concentration index (FICI) (Klebsiella pneumoniae [12]) | fractional inhibitory concentration index (FICI) (Klebsiella pneumoniae [13]) | fold change (FC) (Klebsiella pneumoniae [14]) | IC50 (Staphylococcus aureus [15]) | IC50 (Staphylococcus aureus [16]) | IC50 (Staphylococcus aureus [17]) | MIC (Staphylococcus aureus [9])
1 | Cl.Nc1ncc(-c2ccccc2NC(=O)c2cc(Br)cc(Br)c2)cn1 | > 64 µg/mL | ≥ 200 µM | ≥ 200 µM | 69 µM | > 50% | inactive | – | – | – | – | – | – | – | – | – | – | – | –
2 | Cl.Nc1ncc(-c2ccccc2NC(=O)c2cc(Cl)cc(Cl)c2)cn1 | > 64 µg/mL | ≥ 200 µM | ≥ 200 µM | > 100 µM | > 50% | inactive | – | – | – | – | – | – | – | – | – | – | – | –
3 | Cl.Nc1ncc(-c2ccc(NC(=O)c3cc(F)cc(F)c3)cc2)cn1 | > 64 µg/mL | ≥ 200 µM | ≥ 200 µM | > 200 µM | > 50% | inactive | – | – | – | – | – | – | – | – | – | – | – | –
4 | Cl.Nc1ncc(-c2ccccc2NC(=O)c2cc(F)cc(F)c2)cn1 | > 64 µg/mL | ≥ 200 µM | ≥ 200 µM | > 200 µM | > 50% | inactive | – | – | – | – | – | – | – | – | – | – | – | –
5 | Cl.Nc1nccc(-c2cccc(NC(=O)c3cc(F)cc(F)c3)c2)n1 | > 64 µg/mL | ≥ 200 µM | ≥ 200 µM | > 200 µM | > 50% | inactive | – | – | – | – | – | – | – | – | – | – | – | –
6 | Cl.Nc1ncc(-c2ccc(NC(=O)c3cc(Br)cc(Br)c3)cc2)cn1 | > 64 µg/mL | ≥ 200 µM | ≥ 200 µM | > 100 µM | > 50% | inactive | – | – | – | – | – | – | – | – | – | – | – | –
7 | Cl.Nc1nccc(-c2cccc(NC(=O)c3cc(Br)cc(Br)c3)c2)n1 | > 64 µg/mL | ≥ 200 µM | ≥ 200 µM | 17.4 µM | > 50% | inactive | inactive | 16 µg/mL | inactive | 3.4% | <=0.19 | <=0.31 | <=0.09 | 32 | 15.6 µM | 20.2 µM | 14.1 µM | –
8 | Cl.Nc1nccc(-c2ccc(NC(=O)c3cc(F)cc(F)c3)cc2)n1 | > 64 µg/mL | ≥ 200 µM | ≥ 200 µM | > 200 µM | > 50% | inactive | – | – | – | – | – | – | – | – | – | – | – | –
9 | Cl.Nc1nccc(-c2ccccc2NC(=O)c2cc(Cl)cc(Cl)c2)n1 | > 64 µg/mL | ≥ 200 µM | ≥ 200 µM | > 50 µM | > 50% | inactive | – | – | – | – | – | – | – | – | – | – | – | –
10 | Cl.Nc1nccc(-c2cccc(NC(=O)c3cc(Cl)cc(Cl)c3)c2)n1 | > 64 µg/mL | ≥ 200 µM | ≥ 200 µM | 26.4 µM | > 50% | inactive | – | – | inactive | 5% | – | – | – | – | 24.9 µM | 26.6 µM | 29.5 µM | –
11 | Cl.Nc1ncc(-c2cccc(NC(=O)c3cc(F)cc(F)c3)c2)cn1 | > 64 µg/mL | ≥ 200 µM | ≥ 200 µM | > 200 µM | > 50% | inactive | – | – | – | – | – | – | – | – | – | – | – | –
12 | Cl.Nc1ncc(-c2cccc(NC(=O)c3cc(Br)cc(Br)c3)c2)cn1 | > 64 µg/mL | ≥ 200 µM | ≥ 200 µM | 43 µM | > 50% | inactive | – | – | – | – | – | – | – | – | – | – | – | –
13 | Cl.Nc1nccc(-c2ccc(NC(=O)c3cc(Br)cc(Br)c3)cc2)n1 | > 64 µg/mL | ≥ 200 µM | ≥ 200 µM | > 50 µM | > 50% | inactive | – | – | – | – | – | – | – | – | – | – | – | –
14 | CCCCCCCCCC(=O)NCCCc1cnc(N)nc1 | – | – | – | – | – | – | – | – | – | – | – | – | – | – | – | – | 72 µM | –
15 | Nc1nccc(-c2cccc(NC(=O)c3cc(Cl)cc(Br)c3)c2)n1 | – | – | – | 27.6 µM | – | – | – | – | – | – | – | – | – | – | – | – | – | > 200 µM
16 | Cl.Nc1nccc(-c2ccc(NC(=O)c3cc(Cl)cc(Cl)c3)cc2)n1 | > 64 µg/mL | ≥ 200 µM | ≥ 200 µM | 41 µM | > 50% | inactive | – | – | – | – | – | – | – | – | – | – | – | –
17 | Cl.Nc1nccc(-c2ccccc2NC(=O)c2cc(F)cc(F)c2)n1 | > 64 µg/mL | ≥ 200 µM | ≥ 200 µM | > 200 µM | > 50% | inactive | – | – | – | – | – | – | – | – | – | – | – | –
18 | Cl.Nc1ncc(-c2ccc(NC(=O)c3cc(Cl)cc(Cl)c3)cc2)cn1 | > 64 µg/mL | ≥ 200 µM | ≥ 200 µM | > 200 µM | > 50% | inactive | – | – | – | – | – | – | – | – | – | – | – | –
19 | Cl.Nc1ncc(-c2cccc(NC(=O)c3cc(Cl)cc(Cl)c3)c2)cn1 | > 64 µg/mL | ≥ 200 µM | ≥ 200 µM | > 200 µM | > 50% | inactive | – | – | – | – | – | – | – | – | – | – | – | –
20 | Cl.Nc1nccc(-c2ccccc2NC(=O)c2cc(Br)cc(Br)c2)n1 | > 64 µg/mL | ≥ 200 µM | ≥ 200 µM | > 200 µM | > 50% | inactive | – | – | – | – | – | – | – | – | – | – | – | –
